Data reported in article PMC3902791 (Molecular imaging and biology : MIB : the official …, 2012).
“And” between values parts separate entries of the source, which are not always exact repeats. Equal values may be shown once. Read-outs that look alike come from different tables or passages of the source.

Parameters: species or system human
Method in brief: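 Organ time–activity curves came from whole-body scan VOI data. These were fitted mono-exponentially in five animals; in the sixth, with two scans, a linear fit to the log values was used. Time-integrated activity coefficients were scaled by the ratio of body-mass-normalised human to CT-derived macaque organ masses. Intestinal values were split in thirds across small intestine, ULI and LLI. Organ doses (mSv/MBq) were computed per animal with the OLINDA/EXM 1.1 adult male model.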

## O=C(O)C[18F] [^18F-FACE, ^18F-fluoroacetate]
All, Mean±SD
  Dose to adult human model, Total body: 0.011±0.002 mSv/MBq
  ED effective dose, adult human model: 0.0211 mSv/MBq and 0.021±0.004 mSv/MBq
  EDE effective dose equivalent, adult human model: 0.023±0.004 mSv/MBq
  Organ dose to adult human model, Adrenals: 0.013±0.002 mSv/MBq
  Organ dose to adult human model, Brain: 0.00762 mSv/MBq and 0.008±0.002 mSv/MBq
  Organ dose to adult human model, Breasts: 0.00774 mSv/MBq and 0.008±0.001 mSv/MBq
  Organ dose to adult human model, Gallbladder wall: 0.0288 mSv/MBq and 0.029±0.010 mSv/MBq
  Organ dose to adult human model, Heart wall: 0.025±0.010 mSv/MBq
  Organ dose to adult human model, Kidneys: 0.0342 mSv/MBq and 0.034±0.008 mSv/MBq
  Organ dose to adult human model, LLI wall (lower large intestine): 0.075±0.027 mSv/MBq
  Organ dose to adult human model, Liver: 0.0307 mSv/MBq and 0.031±0.021 mSv/MBq
  Organ dose to adult human model, Lungs: 0.010±0.002 mSv/MBq
  Organ dose to adult human model, Muscle: 0.010±0.002 mSv/MBq
  Organ dose to adult human model, Osteogenic cells: 0.014±0.003 mSv/MBq
  Organ dose to adult human model, Ovaries: 0.016±0.002 mSv/MBq
  Organ dose to adult human model, Pancreas: 0.013±0.002 mSv/MBq
  Organ dose to adult human model, Red marrow: 0.0102 mSv/MBq and 0.010±0.002 mSv/MBq
  Organ dose to adult human model, Skin: 0.007±0.001 mSv/MBq
  Organ dose to adult human model, Small intestine: 0.037±0.011 mSv/MBq
  Organ dose to adult human model, Spleen: 0.011±0.002 mSv/MBq
  Organ dose to adult human model, Stomach wall: 0.012±0.002 mSv/MBq
  Organ dose to adult human model, Testes: 0.009±0.001 mSv/MBq
  Organ dose to adult human model, Thymus: 0.010±0.002 mSv/MBq
  Organ dose to adult human model, Thyroid: 0.00888 mSv/MBq and 0.009±0.002 mSv/MBq
  Organ dose to adult human model, ULI wall (upper large intestine): 0.056±0.019 mSv/MBq
  Organ dose to adult human model, Urinary bladder wall: 0.021±0.010 mSv/MBq
  Organ dose to adult human model, Uterus: 0.014±0.003 mSv/MBq
Female, Mean±SD
  Dose to adult human model, Total body: 0.010±0.002 mSv/MBq
  ED effective dose, adult human model: 0.018±0.001 mSv/MBq
  EDE effective dose equivalent, adult human model: 0.020±0.001 mSv/MBq
  Organ dose to adult human model, Adrenals: 0.012±0.002 mSv/MBq
  Organ dose to adult human model, Brain: 0.007±0.002 mSv/MBq
  Organ dose to adult human model, Breasts: 0.007±0.002 mSv/MBq
  Organ dose to adult human model, Gallbladder wall: 0.031±0.013 mSv/MBq
  Organ dose to adult human model, Heart wall: 0.019±0.006 mSv/MBq
  Organ dose to adult human model, Kidneys: 0.031±0.010 mSv/MBq
  Organ dose to adult human model, LLI wall (lower large intestine): 0.058±0.005 mSv/MBq
  Organ dose to adult human model, Liver: 0.021 ±0.009 mSv/MBq
  Organ dose to adult human model, Lungs: 0.009±0.002 mSv/MBq
  Organ dose to adult human model, Muscle: 0.009±0.002 mSv/MBq
  Organ dose to adult human model, Osteogenic cells: 0.014±0.004 mSv/MBq
  Organ dose to adult human model, Ovaries: 0.016±0.002 mSv/MBq
  Organ dose to adult human model, Pancreas: 0.012±0.002 mSv/MBq
  Organ dose to adult human model, Red marrow: 0.009±0.002 mSv/MBq
  Organ dose to adult human model, Skin: 0.007±0.002 mSv/MBq
  Organ dose to adult human model, Small intestine: 0.030±0.002 mSv/MBq
  Organ dose to adult human model, Spleen: 0.010±0.003 mSv/MBq
  Organ dose to adult human model, Stomach wall: 0.011±0.002 mSv/MBq
  Organ dose to adult human model, Thymus: 0.009±0.002 mSv/MBq
  Organ dose to adult human model, Thyroid: 0.009±0.003 mSv/MBq
  Organ dose to adult human model, ULI wall (upper large intestine): 0.044±0.003 mSv/MBq
  Organ dose to adult human model, Urinary bladder wall: 0.017±0.004 mSv/MBq
  Organ dose to adult human model, Uterus: 0.014±0.003 mSv/MBq
Male, Mean±SD
  Dose to adult human model, Total body: 0.012±0.001 mSv/MBq
  ED effective dose, adult human model: 0.025±0.003 mSv/MBq
  EDE effective dose equivalent, adult human model: 0.027±0.003 mSv/MBq
  Organ dose to adult human model, Adrenals: 0.014±0.002 mSv/MBq
  Organ dose to adult human model, Brain: 0.008±0.001 mSv/MBq
  Organ dose to adult human model, Breasts: 0.008±0.001 mSv/MBq
  Organ dose to adult human model, Gallbladder wall: 0.027±0.008 mSv/MBq
  Organ dose to adult human model, Heart wall: 0.031±0.010 mSv/MBq
  Organ dose to adult human model, Kidneys: 0.037±0.008 mSv/MBq
  Organ dose to adult human model, LLI wall (lower large intestine): 0.091±0.031 mSv/MBq
  Organ dose to adult human model, Liver: 0.040±0.026 mSv/MBq
  Organ dose to adult human model, Lungs: 0.010±0.001 mSv/MBq
  Organ dose to adult human model, Muscle: 0.010±0.001 mSv/MBq
  Organ dose to adult human model, Osteogenic cells: 0.015±0.001 mSv/MBq
  Organ dose to adult human model, Pancreas: 0.015±0.001 mSv/MBq
  Organ dose to adult human model, Red marrow: 0.011±0.001 mSv/MBq
  Organ dose to adult human model, Skin: 0.008±0.001 mSv/MBq
  Organ dose to adult human model, Small intestine: 0.044±0.012 mSv/MBq
  Organ dose to adult human model, Spleen: 0.012±0.001 mSv/MBq
  Organ dose to adult human model, Stomach wall: 0.013±0.001 mSv/MBq
  Organ dose to adult human model, Testes: 0.009±0.001 mSv/MBq
  Organ dose to adult human model, Thymus: 0.010±0.001 mSv/MBq
  Organ dose to adult human model, Thyroid: 0.009±0.001 mSv/MBq
  Organ dose to adult human model, ULI wall (upper large intestine): 0.068±0.021 mSv/MBq
  Organ dose to adult human model, Urinary bladder wall: 0.025±0.015 mSv/MBq
Administration of 185–370 MBq
  estimated effective dose for an adult human: 3.90–7.81 mSv
Adult male model
  radiation absorbed dose, intestines: 0.0366–0.0745 mSv/MBq
From animal 1, male
  Dose to adult human model, Total body: 0.012 mSv/MBq
  ED effective dose, adult human model: 0.022 mSv/MBq
  EDE effective dose equivalent, adult human model: 0.024 mSv/MBq
  Organ dose to adult human model, Adrenals: 0.016 mSv/MBq
  Organ dose to adult human model, Brain: 0.007 mSv/MBq
  Organ dose to adult human model, Breasts: 0.008 mSv/MBq
  Organ dose to adult human model, Gallbladder wall: 0.031 mSv/MBq
  Organ dose to adult human model, Heart wall: 0.035 mSv/MBq
  Organ dose to adult human model, Kidneys: 0.046 mSv/MBq
  Organ dose to adult human model, LLI wall (lower large intestine): 0.058 mSv/MBq
  Organ dose to adult human model, Liver: 0.067 mSv/MBq
  Organ dose to adult human model, Lungs: 0.011 mSv/MBq
  Organ dose to adult human model, Muscle: 0.010 mSv/MBq
  Organ dose to adult human model, Osteogenic cells: 0.014 mSv/MBq
  Organ dose to adult human model, Pancreas: 0.016 mSv/MBq
  Organ dose to adult human model, Red marrow: 0.011 mSv/MBq
  Organ dose to adult human model, Skin: 0.007 mSv/MBq
  Organ dose to adult human model, Small intestine: 0.031 mSv/MBq
  Organ dose to adult human model, Spleen: 0.012 mSv/MBq
  Organ dose to adult human model, Stomach wall: 0.013 mSv/MBq
  Organ dose to adult human model, Testes: 0.009 mSv/MBq
  Organ dose to adult human model, Thymus: 0.010 mSv/MBq
  Organ dose to adult human model, Thyroid: 0.009 mSv/MBq
  Organ dose to adult human model, ULI wall (upper large intestine): 0.045 mSv/MBq
  Organ dose to adult human model, Urinary bladder wall: 0.042 mSv/MBq
From animal 2, male
  Dose to adult human model, Total body: 0.012 mSv/MBq
  ED effective dose, adult human model: 0.025 mSv/MBq
  EDE effective dose equivalent, adult human model: 0.027 mSv/MBq
  Organ dose to adult human model, Adrenals: 0.014 mSv/MBq
  Organ dose to adult human model, Brain: 0.007 mSv/MBq
  Organ dose to adult human model, Breasts: 0.008 mSv/MBq
  Organ dose to adult human model, Gallbladder wall: 0.033 mSv/MBq
  Organ dose to adult human model, Heart wall: 0.038 mSv/MBq
  Organ dose to adult human model, Kidneys: 0.032 mSv/MBq
  Organ dose to adult human model, LLI wall (lower large intestine): 0.096 mSv/MBq
  Organ dose to adult human model, Liver: 0.041 mSv/MBq
